# Bioassay records as filed in PubChem.
# Sampled rows, rich in hits. Any-hit rate of the full collection: about 2.8%.
# SDO1 yeast rescue: sdo1-depleted yeast growth rescue; S. cerevisiae sdo1-depleted JHY4D growth rescue, OD600 30 h; stronger effect = higher value; pdr5 snq2 efflux-pump mutant strain; z-score at 10 µM; 140,000 tested, 0.21% active; AID 817;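 active means z-score above 3 at both the 24 hr and the 30 hr optical density reads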;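 further: z-score against mean and SD of all compound wells on the same plate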
# HCT116 PTEN-null: PTEN-deleted cell growth suppression; 140,000 tested, 1.2% active; HCT116 PTEN-null viability, CellTiter-Glo, 60 h; stronger effect = lower value; viability, % at 10 µM;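 active means viability at or below a set limit, 4 SD under the median of all tested compounds, cut at about 3.7% in these data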;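 further: PTEN knockout HCT116 line with beta catenin targeted HCT116 as companion control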
# BB579 growth dn: reduces growth of yeast BB579 in restrictive medium. S. cerevisiae BB579 growth, OD615, 48 h. inhibition, % at 10 µM. 140,000 tested, 0.51% active;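 active means inhibition above a set limit, 3 SD over the mean compound inhibition, cut at about 44% in these data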
#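 Assay system: S. cerevisiae DeaD strain BB579 yeast. Medium: CSMM-D restrictive synthetic medium containing dextrose (glucose). Times: 4 h cell preincubation, 48 h compound exposure, 30 °C humidified. Signal: OD615 turbidity measurement. Benchmarks: positive control amphotericin B 10 µg/mL.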
# bCat KO growth: beta-catenin-lacking colon tumor cell growth suppression; viability, % at 10 µM; HCT116 beta-catenin knockout viability, CellTiter-Glo, 60 h; stronger effect = lower value; AID 818; 140,000 tested, 1.5% active;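 active means viability at or under a set limit, the compound median less 4 SD, cut at about 6% in these data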;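 further: 0% = Hyamine 1622 control at 20 µM and 100% = untreated cell control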
# Yeast life ext: yeast lifespan extension; S. cerevisiae growth with nicotinamide, OD615; deaD strain in restrictive glucose medium; inhibition of the nicotinamide effect, % at 10 µM; 130,000 tested, 0.68% active;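 active means inhibition above a set limit, placed 3 SD over the median of all compounds, cut at about 26% in these data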;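 further: 0% = nicotinamide-treated wells and 100% = cells grown without nicotinamide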
#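 Assay system: engineered S. cerevisiae DeaD replicative-lifespan strain, galactose-grown log-phase cells; Buffer or medium: CSMM-D glucose medium, restrictive; Probe or stimulus: nicotinamide 1.5 mM; Compound: single dose 10 µM compound, 0.25% DMSO; Schedule: 4 h preincubation then 48 h treatment at 30 °C; Technique: OD615 measurement.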
# Starred values were filed as active, the others as inactive; . = no result given.
SMILES,SDO1 yeast rescue,HCT116 PTEN-null,BB579 growth dn,bCat KO growth,Yeast life ext
COc1cc(/C=C(\C#N)C(=O)Nc2cc(C(F)(F)F)ccc2Cl)ccc1OCC(=O)Nc1cccc(C(F)(F)F)c1,1.17,57.9,-31.9,68.3,4.3
N#CC1=C(N)N2C(=C(C#N)C1c1ccc(Br)cc1)Nc1ccccc12 (stereo not drawn),-1.31,2.2*,-16.7,1.9*,-2.8
C/C(CCc1ccc2c(c1)OCO2)=N\N=C(/N)SC1CC(=O)N(c2ccccc2F)C1=O (stereo not drawn),0.31,101.0,3.8,98.7,-6.3
Cc1cccc2sc(NNC(=O)C3COc4ccccc4O3)nc12 (stereo not drawn),-1.07,0.5*,7.3,1.2*,-0.6
O=C(/C=C\c1ccccc1OC(=O)c1ccccc1F)c1cc2ccccc2o1,-0.75,2.0*,-35.6,3.3*,-4.3
CC(C1CC1)N(Cc1ccccc1)C(=S)Nc1cccc(C(F)(F)F)c1 (stereo not drawn),-0.77,70.9,-33.0,73.7,30.6*
CCCC[n+]1ccn(C2=C([O-])c3ccccc3C(=O)/C2=N\S(=O)(=O)c2ccccc2)c1,0.64,1.6*,-49.8,2.1*,-8.1
CCNc1nc(NCC)n2c(SC(C(=O)Nc3cc(Cl)cc(Cl)c3)c3ccccc3)nnc2n1 (stereo not drawn),0.17,1.2*,-32.3,1.2*,3.1
CCOc1ccc2nc(Nc3nc(CSc4nnnn4-c4ccccc4)cc(=O)[nH]3)nc(C)c2c1,0.21,62.8,-62.7,70.2,-6.2
Cc1cccnc1Nc1nc(-c2ccccn2)cs1,-2.68,0.8*,94.9*,0.7*,-14.6
Cc1cc(C)c(NC(=S)NC(NC(=O)c2ccccc2)C(Cl)(Cl)Cl)c(C)c1 (stereo not drawn),0.1,3.9,-15.7,7.4,1.8
CCOC(=O)COc1ccc2nsnc2c1,0.12,101.4,-41.5,97.8,-23.1
CC(=O)c1ccc(N2CCN(C(=O)CCCc3nc4ccccc4s3)CC2)cc1,-0.3,82.4,-34.4,67.1,2.1
Cc1occc1-c1nnc(SCC(=O)N(C)CCC#N)n1N,-0.59,96.1,-6.9,94.9,-6.4
COc1ccc(-n2nc(C(=O)Nc3nc4ccc(OC)cc4s3)c3ccccc3c2=O)c(OC)c1,-1.24,2.6*,9.6,11.7,-2.5
CCOc1c(OC)ccc2c3c(c(=O)oc12)CCCC3,-0.82,1.1*,-44.8,0.5*,-11.0
O=C(N/C(=C/c1ccc(Cl)cc1)c1nc2ccccc2[nH]1)c1ccco1,-0.5,74.2,-4.4,76.7,-13.5
CC(C)C(=O)NC(c1ccc([N+](=O)[O-])cc1)c1c(O)ccc2ccccc12 (stereo not drawn),0.05,1.8*,-48.6,2.0*,-16.2
CC1=Nc2ccccc2/C1=C/c1sc(=N)n(-c2nccs2)c1O,-0.2,2.3*,-17.1,3.9*,-3.1
O=C1C=C(Nc2ccccc2O)c2ccccc2C1=O,-0.92,1.8*,-21.2,2.3*,5.7
Cc1ccc(-n2nc(C)c3c2OC(N)=C(C#N)C3c2ccco2)cc1 (stereo not drawn),0.06,81.2,-57.6,96.7,28.0
NNC(=O)c1cccc(COc2ccc3c(c2)CCC3)c1,-0.9,86.0,51.0*,78.3,-5.3
CCOc1ccc(-n2nnnc2-c2nc3ccccc3s2)cc1,0.66,3.1*,-2.5,3.3*,-1.2
O=S(=O)(c1ccc(S(=O)(=O)N2CCCC2)cc1)N1CCCCCC1,0.96,99.2,-34.6,95.3,-8.2
CC(=O)O[C@@H]1C[C@H]2C(C)(C)C(=O)C=C[C@]2(C)[C@H]2CC[C@@]3(C)[C@H](c4ccoc4)OC(=O)[C@H]4O[C@]43[C@@]21C,-0.98,4.2,-35.6,3.9*,6.0
SMILES,SDO1 yeast rescue,HCT116 PTEN-null,BB579 growth dn,bCat KO growth,Yeast life ext
O=C(OCCN1C(=O)c2cccc3c(N4CCOCC4)ccc(c23)C1=O)c1ccc(Cl)cc1Cl,0.15,9.4,-34.3,10.2,5.7
CC(C)(C)C(=O)NC(=S)NNC(=O)c1sc2ccccc2c1Cl,-1.69,4.9,-19.7,3.0*,11.1
Cn1c(Cl)c(/C=N/OC(=O)c2ccccc2Cl)c2ccccc21,-1.17,111.5,-59.0,94.7,-15.8
C=CCn1c(=O)c(C(=O)NCCNCC)c(O)c2ccccc21,-0.65,92.4,-5.7,85.8,31.4*
Cc1ccc(C(C2=C(O)CC(C)(C)CC2=O)C2C(=O)CC(C)(C)CC2=O)s1 (stereo not drawn),0.46,90.4,12.3,95.8,24.7
Clc1ccc(CCNc2nc3ccccc3s2)cc1,-1.78,78.1,67.7*,69.6,-26.9
Cc1cccc(NC(=O)Cn2cnc3sc(C)c(S(=O)(=O)N4CCC(C)CC4)c3c2=O)n1,-0.57,95.8,-48.6,94.4,0.3
Cc1cc(C)c2sc(NNC(=O)C3COc4ccccc4O3)nc2c1 (stereo not drawn),-1.86,43.1,-26.4,32.9,-2.1
Cc1ccc(SCc2cc(=O)[nH]c(Nc3nc(C)c4cccc(C)c4n3)n2)cc1,0.09,77.8,-18.3,62.4,-5.9
Cn1c(NCc2ccccc2)nc2c1c(=O)n(Cc1ccc(Br)cc1)c(=O)n2C,-2.02,.,3.3,55.3,-4.2
Oc1ccc2ccccc2c1C=Nc1ccccc1-c1nc2ccccc2[nH]1,-0.8,74.4,-39.2,77.4,38.7*
Cc1nc(C#N)c(N/N=C/c2c(F)cccc2Cl)o1,0.67,95.6,-17.3,98.5,-5.9
C(=N\c1ncnc2sccc12)/NOCc1ccccc1,-2.46,85.2,70.1*,88.7,-3.2
COc1cc(/C=C/C(=O)c2ccc(C)c([N+](=O)[O-])c2)cc(OC)c1O,-0.63,3.0*,-37.6,2.4*,0.9
CC12CCC(C(=O)Nc3cc(Cl)ccc3Cl)(C/C1=N\O)C2(C)C (stereo not drawn),0.03,92.2,-12.8,97.3,-2.9
Cc1cc(=O)c2cccc(Br)c2[nH]1,0.38,101.7,-30.0,87.8,.
Clc1ccc(N=c2ssnc2Cl)cc1,-1.87,80.4,76.9*,86.0,.
O=C(O)c1cc2ccccc2n1-c1ccccc1,-0.01,109.9,2.0,99.7,-0.4
Cc1nn(-c2cccc(C(F)(F)F)c2)c(Cl)c1/C=N/Nc1cccc(C(=O)O)c1,-1.7,92.3,94.0*,83.4,-10.4
CC1C(C(=O)Nc2ccccc2)CCCC1(C)C(=O)O (stereo not drawn),0.71,95.7,-4.5,104.3,-4.8
Cc1ccn2c(C(=O)c3ccc(Cl)cc3)cnc2c1,-0.12,72.7,-1.6,83.3,-10.8
Cc1ccc(C(NC(=O)NC(C)c2ccccc2)C(Cl)(Cl)Cl)cc1F (stereo not drawn),-0.09,3.4*,-29.7,6.1*,-3.2
CC1=NN(Cc2ccccc2)C(=O)C1C(c1ccccc1)C(C#N)C#N (stereo not drawn),1.17,102.4,-26.5,90.8,38.4*
O=C1c2ccccc2C(=O)c2c1cccc2N1CCOCC1,-0.26,67.3,56.9*,83.9,-20.4
O=C(Nc1cccc(N=Cc2cc(Cl)cc(Br)c2O)c1)c1ccco1,-0.13,85.7,56.3*,80.7,7.3
